Only some compounds are listed: those with a hit (about 2.4% of all), similar ones and a draw of the others.
GSTO1 counter = blocks human GSTO1 in RBBP9 counter-screen; inhibition, % at 5.96 µM; recombinant GSTO1, activity-based probe fluorescence polarization; P78417; AID 1974; actives 1.1% (n = 300,000);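 active = inhibition above the campaign mean inhibition plus 3 SD, cut at about 35% in these data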
SIAE primary = human SIAE inhibition, primary screen. Q9HAT2. SIAE FP-Rh probe binding, fluorescence polarization. inhibition, % at 9.66 µM. actives 0.69% (n = 370,000);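 active = inhibition above a cutoff: mean of compounds within the control limits plus 3 SD of those, cut at about 17% in these data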
TDP2 absorb = blocks human TDP2 phosphodiesterase activity | O95551 | recombinant TDP2, T5PNP hydrolysis, p-nitrophenol absorbance 415 nm | inhibition, % at 12.8 µM | actives 0.34% (n = 370,000);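 active = inhibition above the mean of all tested compounds plus 3 SD, set per campaign, cut at about 25% in these data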
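test system = human TDP2 enzyme | input = TDP2 enzyme at 120 nM final | medium = 50 mM Tris-HCl pH 7.5 with Mg2+, KCl, DTT, BSA | also added = T5PNP substrate, 5 mM | times = 2 h at 37 °C | technique = epi absorbance | benchmarks = high control without enzyme, low control DMSO plus TDP2 | replication = each compound tested once, singlicate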
PAD4 FP inh = inhibitors of human PAD4 | Q9UM07 | inhibition, % at 6.36 µM | actives 0.41% (n = 330,000) | recombinant PAD4, RCA probe fluorescence polarization;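 active = percent inhibition above a cutoff equal to the mean of all tested compounds plus 3 SD, cut at about 15% in these data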
Target sequence (Q9UM07 whole entry, looked up): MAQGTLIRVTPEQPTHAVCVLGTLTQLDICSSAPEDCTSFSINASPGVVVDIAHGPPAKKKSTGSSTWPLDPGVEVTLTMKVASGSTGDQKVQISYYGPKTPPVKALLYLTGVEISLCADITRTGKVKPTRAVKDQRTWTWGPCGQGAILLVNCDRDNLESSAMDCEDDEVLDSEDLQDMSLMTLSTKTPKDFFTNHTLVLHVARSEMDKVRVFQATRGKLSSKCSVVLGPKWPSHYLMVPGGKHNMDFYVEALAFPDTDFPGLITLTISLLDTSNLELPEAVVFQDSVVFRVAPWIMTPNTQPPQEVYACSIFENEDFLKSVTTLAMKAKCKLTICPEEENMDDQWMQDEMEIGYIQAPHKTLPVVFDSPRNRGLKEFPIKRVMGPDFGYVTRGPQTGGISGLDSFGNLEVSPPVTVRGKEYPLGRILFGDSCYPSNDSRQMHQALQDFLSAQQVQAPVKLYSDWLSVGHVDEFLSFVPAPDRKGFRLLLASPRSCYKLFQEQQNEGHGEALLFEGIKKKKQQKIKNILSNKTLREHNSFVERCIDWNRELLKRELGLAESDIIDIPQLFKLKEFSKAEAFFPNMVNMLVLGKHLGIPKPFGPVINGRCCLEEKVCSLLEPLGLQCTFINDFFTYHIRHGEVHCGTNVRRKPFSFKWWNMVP
Apaf-1 inh = blocks human Apaf-1 apoptosome activity; inhibition, % at 20 µM; actives 0.71% (n = 330,000); reconstituted apoptosome caspase-3 activity, DEVD-Rh110 fluorescence; active = inhibition of at least 40% at 20 µM
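Material: cell-free apoptosome with Apaf-1, procaspase-3 and caspase-9; Buffer or medium: Hepes pH 7.5 with detergent and BSA; Reagent: cytochrome c trigger plus (Z-DEVD)2-Rh110 caspase-3 substrate; Times: compound with Apaf-1, dATP, procaspase-3 30 min, then 50 min reaction, room temperature; Technique: Rh110 fluorescence intensity.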
TCR-CD3 inh = blocks the human TCR-CD3 interaction; TAMRA-labeled TCR probe fluorescence, biochemical; inhibition, % at 9.4 µM; actives 0.37% (n = 360,000);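 note: recombinant mutant TCR 2C K166C tagged with TAMRA read by polarization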
BSA probe FL = interferes with TAMRA-BSA probe, flagging TCR-CD3 hits; shares compounds with TCR-CD3 inh; TAMRA-labeled BSA probe fluorescence counterscreen; inhibition, % at 9.4 µM; actives 10% (n = 1,200); in the data active = inhibition above about 23%
TCR-CD3 inh conf = confirmation of human TCR-CD3 interaction inhibitors; shares compounds with TCR-CD3 inh; TAMRA-labeled TCR probe fluorescence binding assay; inhibition, % at 9.4 µM; actives 48% (n = 1,200); AID 652036
Hits are given with their value; n = inactive; x = no result given. Cut-off read from the data, not from the text of the source, unless noted: active = inhibition above about 19%; inactive = the rest.

SMILES	GSTO1 counter	SIAE primary	TDP2 absorb	PAD4 FP inh	Apaf-1 inh	TCR-CD3 inh	BSA probe FL	TCR-CD3 inh conf
COc1ccccc1C(=O)NNC(=S)NC(=O)c1ccco1	n	n	n	n	n	21	n	n
CN(N=Cc1ccccc1O)c1ccc2ccccc2n1	x	n	n	x	x	20	n	n
CCCOc1ccc(C(=O)NNC(=S)NC(=O)c2ccco2)cc1	n	n	n	n	n	20	n	n
CCOc1ccc(C=Nc2cccc3ncccc23)cc1	n	n	n	n	n	n	x	x
O=C(N/N=C/c1cccnc1)c1ccc(O)cc1	n	n	n	n	n	n	x	x
CCS(=O)(=O)NCc1ccc2c(c1)cc(C)n2C	n	n	n	n	n	n	x	x
Cc1cc(C)c(S(=O)(=O)N2CCCC2=O)cc1N(C)S(C)(=O)=O	x	n	n	x	n	n	x	x
O=C(/C=C/c1ccccc1)Nc1cccc(C(=O)NCCCCc2ccccc2)c1	x	n	n	x	x	44.5	n	n
CC1CCN(S(=O)(=O)c2ccc(Cl)cc2)CC1	n	n	n	n	n	n	x	x
CC1CCC(NC(=O)COC(=O)C2=NN(c3ccccc3)C(=O)CC2)CC1 (stereo not given)	x	n	n	n	n	n	x	x
O=C(CSc1nc2c(c(=O)n1-c1ccc(F)cc1)SCC2)NCC1CCCO1 (stereo not given)	n	n	n	n	n	n	x	x
COc1ccc(-c2nn(-c3ccccc3)cc2/C=N/NC(=O)c2cccc(S(=O)(=O)Nc3ccccc3OC)c2)cc1	n	n	n	n	n	41.1	31.8	45.8
O=C(O)c1cccc2cccc(-c3c4ccc(=O)c(O)c-4oc4c(O)c(O)ccc34)c12	x	36	n	x	x	66	n	68
CN(CC(=O)Nc1ccccc1C(F)(F)F)CC(=O)N1CCCCCC1	x	n	n	n	n	n	x	x
CN(Cc1c(C(=O)N/N=C/c2c(F)cccc2Cl)nnn1-c1nonc1N)c1ccccc1	n	n	n	n	n	n	x	x
O=C(CCC(=O)N/N=C/c1cc(Cl)cc(Cl)c1O)NCc1ccccc1	n	n	n	n	n	20.7	n	23.1
COc1ccc(NC(=O)NC(c2ccccc2)c2ccccc2)c(OC)c1	n	n	n	n	n	n	x	x
O=C(COC(=O)c1ccc(O)cc1)Nc1cccc(S(=O)(=O)NC2=NCCC2)c1	x	n	n	n	n	n	x	x
COc1ccc(NC(=O)CN(C)C(=O)/C=C/c2cn(-c3ccccc3)nc2-c2ccc(C)cc2)cc1	n	n	n	n	n	31.9	n	n
Cc1ccc(C(=O)Nc2cccc([N+](=O)[O-])c2)cc1S(=O)(=O)Nc1ccc(NC(=O)c2ccccc2)cc1	n	n	n	n	n	29.9	n	23.2
COc1cc(/C=N/N=C2/C(=O)Nc3ccccc32)ccc1O	n	n	n	n	n	n	x	x
Cc1ccccc1NC(=O)NNC(=O)c1ccc2ccccc2c1O	n	n	n	n	n	43	n	33
CS(=O)(=O)Nc1ccc(-c2n[nH]c(=S)n2-c2ccccc2)cc1	n	n	n	n	n	37.0	n	n
C[C@@H]1CN([C@H](C)CO)C(=O)c2cc(NC(=O)Nc3cccc4ccccc34)ccc2O[C@H]1CN(C)Cc1ccc(C(F)(F)F)cc1	x	n	n	n	n	25	n	n
COc1ccc(NC(=O)NNC(=O)c2ccc3ccccc3c2O)cc1OC	n	n	n	n	n	51	n	46
SMILES	GSTO1 counter	SIAE primary	TDP2 absorb	PAD4 FP inh	Apaf-1 inh	TCR-CD3 inh	BSA probe FL	TCR-CD3 inh conf
COc1cc([N+](=O)[O-])cc(/C=N/NC(=O)c2cc(-c3ccccc3)nc3ccccc23)c1O	n	n	n	n	n	24	n	n
COCOc1cccc(CN2CCC(C)(Oc3ccc(C(C)=O)cc3)C2)c1 (stereo not given)	x	n	n	x	x	n	x	x
Cc1cc2nc(-c3ccccc3)c(Cc3ccccc3)n2c(C)c1Br	x	n	n	x	x	n	x	x
COC(=O)CC1(C(=O)OC)Nc2cc(Cl)c(Cl)cc2S(=O)(=O)N1O (stereo not given)	x	n	n	x	x	38.2	n	28.9
C[C@H](CO)N1C[C@H](C)[C@@H](CN(C)C(=O)Nc2ccc(C(F)(F)F)cc2)Oc2ccc(NC(=O)Nc3ccc(C(F)(F)F)cc3)cc2C1=O	x	n	n	n	n	76	25	48
O=c1cc(-c2ccc(O)cc2)oc2cc(O)c(C3OC(CO)C(O)C(O)C3O)c(O)c12 (stereo not given)	n	n	n	n	n	27.5	n	19.6
Cc1nc(S/C(=C/c2ccc(-c3ccc(C(=O)O)cc3)o2)C(=O)O)n[nH]1	n	n	n	n	n	68	n	51
CCOC(=O)CNc1ncnc2nc[nH]c12	n	n	n	n	n	n	x	x
O=c1[nH]c(C(Cl)Cl)nc2sc3c(c12)CCN(Cc1ccccc1)C3	n	n	n	n	x	25	n	n
CC(C)NC[C@H](O)c1ccc(O)c(O)c1	n	n	n	n	n	n	x	x
Cc1onc(C(=O)NCc2cccs2)c1[N+](=O)[O-]	n	n	n	n	n	n	x	x
CCCCN(C(=O)c1ccc(S(=O)(=O)N(CC)CC)cc1)c1c(N)n(CCC)c(=O)[nH]c1=O	n	n	n	n	n	n	x	x
Cc1ccc(NC(=O)CSc2nnc(C3CCCCC3)n2N)cc1F	n	n	n	n	n	n	x	x
O=[N+]([O-])c1cc(Br)c(O)c(/C=N/Nc2nnnn2-c2cccc3ccccc23)c1	n	n	n	n	n	20	n	41
O=C(NC(=S)Nc1ccccc1O)c1ccccc1Cl	n	n	n	n	n	23	n	n
O=C(c1[nH]ncc1-c1ccccc1)C1CO1 (stereo not given)	n	n	n	n	n	n	x	x
O=C(COC(=O)c1ccc(OC(F)F)cc1)Nc1cccc(S(=O)(=O)NC2=NCCC2)c1	x	n	n	n	n	40	n	n
CCC(=O)Nc1ccc(Oc2ccc(NC(=O)CC)c(NC(=O)CC)c2)cc1	n	n	n	n	n	n	x	x
CC(=O)N(C)C1(c2nnnn2CCOC(=O)Nc2ccc(Cl)cc2)CCCCC1	n	n	n	n	n	30	n	n
Cc1ccc2nc(-c3ccccc3)cn2c1	n	n	n	n	n	n	x	x

Source: PubChem BioAssay (several laboratories)
